This is an account of results in ChEMBL document CHEMBL4138258 (ACS Med Chem Lett, 2017).

In data set [1] the target is T1, Cannabinoid receptor 2 (Homo sapiens, UniProt P34972). Briefly: Agonist activity at recombinant human CB2 receptor expressed in HEK293 cells assessed as increase in beta arrestin recruitment measured after 2 to 3 hrs by PathHunter assay relative to CP55940. It is filed as functional, cell-based. Background: Recruitment of arrestin is a read-out of receptor activation apart from second messengers.
T1 sequence (P34972 whole entry): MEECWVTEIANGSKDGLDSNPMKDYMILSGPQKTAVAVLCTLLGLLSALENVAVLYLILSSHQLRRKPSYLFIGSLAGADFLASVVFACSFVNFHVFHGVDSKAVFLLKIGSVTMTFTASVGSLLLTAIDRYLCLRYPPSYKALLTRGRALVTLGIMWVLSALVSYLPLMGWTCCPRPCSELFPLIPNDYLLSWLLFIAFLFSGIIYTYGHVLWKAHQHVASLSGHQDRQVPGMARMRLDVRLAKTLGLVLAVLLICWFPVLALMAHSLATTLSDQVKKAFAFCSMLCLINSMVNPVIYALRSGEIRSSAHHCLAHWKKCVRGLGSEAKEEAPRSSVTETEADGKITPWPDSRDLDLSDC

Data set [2] is described as follows: Half life in human liver microsomes. It is filed as ADME, microsome. On the technique in general: Liver microsomes are a subcellular fraction often used to study metabolism.
Data set [3] concerns the target T2, Cannabinoid receptor 2 (Rattus norvegicus) (UniProt Q9QZN9).
T2 sequence (whole entry): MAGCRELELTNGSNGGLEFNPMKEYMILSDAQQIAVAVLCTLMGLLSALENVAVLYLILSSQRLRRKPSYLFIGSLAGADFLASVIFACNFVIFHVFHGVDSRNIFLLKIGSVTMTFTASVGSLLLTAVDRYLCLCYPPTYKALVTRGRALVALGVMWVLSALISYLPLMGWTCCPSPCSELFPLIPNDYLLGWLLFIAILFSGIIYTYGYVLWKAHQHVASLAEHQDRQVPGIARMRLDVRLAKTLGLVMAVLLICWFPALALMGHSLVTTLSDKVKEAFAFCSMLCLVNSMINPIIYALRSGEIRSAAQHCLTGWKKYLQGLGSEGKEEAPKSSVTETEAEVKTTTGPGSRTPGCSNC
In words: Agonist activity at recombinant rat CB2 receptor expressed in HEK293 cells assessed as increase in beta arrestin recruitment measured after 2 to 3 hrs by PathHunter assay relative to CP55940. Type of data set: functional, cell-based. The method in brief:
(§1)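 Beta-arrestin recruitment EC50 is the mean of three or more independent experiments (logSD < 0.4). Intrinsic activity (Emax) is expressed relative to CP-55,940 set at 100.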

A short description of data set [4]: Half life in rat liver microsomes. It is filed as ADME, microsome.
Data set [5] has as its target T3, Cannabinoid receptor 1 (Homo sapiens, UniProt P21554). Briefly: Agonist activity at recombinant human CB1 receptor expressed in HEK293 cells assessed as increase in beta arrestin recruitment measured after 2 to 3 hrs by PathHunter assay. It is filed as functional, cell-based.
For data set [6], the target named is Cannabinoid receptor 1 (Rattus norvegicus, UniProt P20272). Briefly: Agonist activity at recombinant rat CB1 receptor expressed in HEK293 cells assessed as increase in beta arrestin recruitment measured after 2 to 3 hrs by PathHunter assay. It is filed as functional, cell-based.
Sequence of Cannabinoid receptor 1 (Rattus norvegicus, UniProt P20272) (P20272 whole entry): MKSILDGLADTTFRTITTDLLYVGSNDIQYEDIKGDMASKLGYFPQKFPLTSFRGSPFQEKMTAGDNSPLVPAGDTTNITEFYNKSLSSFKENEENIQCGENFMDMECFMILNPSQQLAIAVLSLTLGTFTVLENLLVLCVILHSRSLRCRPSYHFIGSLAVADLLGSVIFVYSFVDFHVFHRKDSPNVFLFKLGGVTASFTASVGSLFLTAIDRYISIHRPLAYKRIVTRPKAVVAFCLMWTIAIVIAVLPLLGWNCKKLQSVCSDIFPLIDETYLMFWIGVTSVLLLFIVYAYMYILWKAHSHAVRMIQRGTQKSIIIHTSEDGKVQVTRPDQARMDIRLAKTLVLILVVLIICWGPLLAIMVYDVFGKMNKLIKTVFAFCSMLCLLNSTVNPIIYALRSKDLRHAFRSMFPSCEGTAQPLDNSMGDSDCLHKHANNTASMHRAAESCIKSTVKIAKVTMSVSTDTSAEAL
Data set [7] is described as follows: Half life in mouse liver microsomes. Type of data set: ADME, microsome.
Data set [8] concerns the target T1, Cannabinoid receptor 2. Briefly: Agonist activity at recombinant human CB2 receptor expressed in HEK293 cells assessed as increase in beta arrestin recruitment measured after 2 to 3 hrs by PathHunter assay. It is filed as functional, cell-based.
Data set [9] has as its target T4, Cannabinoid receptor 2 (Rattus norvegicus, UniProt Q9QZN9).
T4 sequence (Q9QZN9 whole entry): T2 sequence (whole entry)
Briefly: Agonist activity at recombinant rat CB2 receptor expressed in HEK293 cells assessed as increase in beta arrestin recruitment measured after 2 to 3 hrs by PathHunter assay. Type of data set: functional, cell-based.

Data set [10] addresses T3, Cannabinoid receptor 1. Briefly: Agonist activity at recombinant human CB1 receptor expressed in HEK293 cells assessed as increase in beta arrestin recruitment measured after 2 to 3 hrs by PathHunter assay relative to CP55940. It is filed as functional, cell-based. The procedure, abridged:
as §1

In data set [11] the target is Cannabinoid receptor 1 (Rattus norvegicus) (UniProt P20272). In words: Agonist activity at recombinant rat CB1 receptor expressed in HEK293 cells assessed as increase in beta arrestin recruitment measured after 2 to 3 hrs by PathHunter assay relative to CP55940. Type of data set: functional, cell-based. The method in brief:
as §1

Data set [12] can be described thus: Ratio of drug level in brain to plasma in Sprague-Dawley rat at 3 mg/kg, po measured after 2 hrs. The note with it: brain and plasma, read-out: BPR. Type of data set: ADME, organism-based.
The subject of data set [13] is Rattus norvegicus. In words: Toxicity in Sprague-Dawley rat assessed as decrease in core body temperature at 0.3 mg/kg, po measured after 60 mins by rectal probe method. It is filed as organism-based. To be noted: in vivo, 1 h.
The target of data set [14] is T2, Cannabinoid receptor 2 (Rattus norvegicus). Briefly: Induction of recombinant HA-tagged rat CB2 receptor internalization expressed in CHOK1 cells at 10 uM measured after 1 hr by time-resolved flow cytometry relative to CP55940. Type of data set: functional, cell-based. In general terms: In flow cytometry, cells or beads pass a laser one at a time.
Data set [15] deals with Rattus norvegicus. Briefly: Toxicity in Sprague-Dawley rat assessed as effect on locomotor activity up to 100 mg/kg, po. It is filed as organism-based. The note with it: in vivo.
The test system of data set [16] is Rattus norvegicus. In words: Toxicity in Sprague-Dawley rat assessed as change in body temperature up to 100 mg/kg, po. The note with it: in vivo. Type of data set: organism-based.

Where only a bound is given, the exact number is not on record here.

T3 sequence (P21554 whole entry): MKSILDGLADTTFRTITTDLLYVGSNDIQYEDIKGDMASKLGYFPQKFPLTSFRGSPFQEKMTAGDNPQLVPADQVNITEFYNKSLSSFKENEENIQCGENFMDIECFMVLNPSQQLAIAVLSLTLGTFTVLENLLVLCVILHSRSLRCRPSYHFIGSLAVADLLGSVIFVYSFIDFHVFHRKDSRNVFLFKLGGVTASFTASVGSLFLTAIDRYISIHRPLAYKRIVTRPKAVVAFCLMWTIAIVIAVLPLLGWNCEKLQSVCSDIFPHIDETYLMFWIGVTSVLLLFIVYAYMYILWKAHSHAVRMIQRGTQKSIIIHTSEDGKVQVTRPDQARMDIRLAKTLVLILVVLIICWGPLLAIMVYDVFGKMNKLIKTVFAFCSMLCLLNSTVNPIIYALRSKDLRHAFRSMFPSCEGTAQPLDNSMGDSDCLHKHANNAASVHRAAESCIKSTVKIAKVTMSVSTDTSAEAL
Sequence of Cannabinoid receptor 1 (Rattus norvegicus) (P20272 whole entry): as the sequence (P20272 whole entry) above

A word on the Emax: it is the greatest response seen or fitted, relative to the assay's reference. In general, half-life refers to the time in which the quantity being followed falls by half. A higher half-life goes with slow loss. The EC50 is the midpoint of the concentration-response curve. `CC(C)(C)[C@@H](CO)NC(=O)c1nn(-c2cnccn2)c2c1C[C@H]1C[C@@H]21`: the Emax on Cannabinoid receptor 2 [1] worked out at 104%; in data set [3], 78%. Moreover, the half-life is greater than 1 h in [2], 0.633 h in data set [4] and 0.15 h in data set [7]. Besides, the EC50 is greater than 10 µM at Cannabinoid receptor 1 [5], greater than 10 µM on Cannabinoid receptor 1 [6], 0.026 µM at Cannabinoid receptor 2 [8] and 0.021 µM on Cannabinoid receptor 2 [9].
Consider `CC(C)(C)[C@H](CO)NC(=O)c1nn(-c2cnccn2)c2c1C[C@@H]1C[C@H]21`, for which the maximal response (Emax) on Cannabinoid receptor 2 [1] worked out at 78%. In addition, the EC50 is greater than 10 µM at Cannabinoid receptor 1 [5] and 0.56 µM at Cannabinoid receptor 2 [8].
As to `CC(C)(C)[C@@H](CF)NC(=O)c1nn(-c2c[n+]([O-])ccn2)c2c1C[C@@H]1C[C@H]21`, the Emax is 107% on Cannabinoid receptor 2 [1], 97% in data set [3], 105% at Cannabinoid receptor 1 [10] and 107% in data set [11]. Further, the half-life in [2] and in data set [4] was greater than 1 h throughout. In addition, the EC50 on Cannabinoid receptor 1 [5] was determined as 1.1 µM; on Cannabinoid receptor 1 [6], 0.84 µM; on Cannabinoid receptor 2 [8] it was 0.0012 µM; on Cannabinoid receptor 2 [9], 0.0015 µM.
For `CC(C)(CO)NC(=O)c1nn(-c2cnccn2)c2c1C[C@H]1C[C@@H]21`, the half-life in [2], in [4] and in data set [7] was greater than 1 h throughout. Moreover, the Emax in [3] was determined as 85%.
Turning to `CC(C)(C)[C@@H](CO)NC(=O)c1nn(-c2cnccn2)c2c1C[C@@H]1C[C@H]21`, the maximal response (Emax) on Cannabinoid receptor 2 [1] was 107%; in [3] it was 95%. In addition, the results for the half-life in [2], in data set [4] and in data set [7] were greater than 1 h, greater than 1 h and 0.4 h, respectively. Besides, in data set [12], the Kp at 2 h was determined as 0.1. Moreover, the EC50 at Cannabinoid receptor 1 [5] was greater than 10 µM; at Cannabinoid receptor 1 [6], greater than 10 µM; at Cannabinoid receptor 2 [8], 0.059 µM; on Cannabinoid receptor 2 [9], 0.053 µM.
Consider `CCCCCCC(C)(C)c1ccc([C@@H]2C[C@H](O)CC[C@H]2CCCO)c(O)c1` [CP-55940], for which, in the data set with Rattus norvegicus [13], the Activity entry was “Toxic”.
As to `CC(C)(CO)NC(=O)c1nn(-c2ccc(F)cc2F)c2c1C[C@H]1C[C@@H]21`, the maximal response (Emax) in [3] was 46%. For the same compound, in data set [14], the Activity stood at 68%.
In the case of `CC(C)[C@@H](CO)NC(=O)c1nn(-c2c[n+]([O-])ccn2)c2c1C[C@@H]1C[C@H]21`, the Emax on Cannabinoid receptor 2 [1] was found to be 103%; in data set [3], 88%. The half-life in data set [2] and in [4] was greater than 1 h each time. Besides, the 50% effective concentration (EC50) on Cannabinoid receptor 1 [5] was greater than 10 µM; on Cannabinoid receptor 1 [6] it was greater than 10 µM; on Cannabinoid receptor 2 [8] it was 0.046 µM; at Cannabinoid receptor 2 [9] it was 0.055 µM.
Turning to `O=C(NC1(C(F)(F)F)CCC1)c1nn(-c2c[n+]([O-])ccn2)c2c1C[C@@H]1C[C@H]21`, the Emax on Cannabinoid receptor 2 [1] is 115%; in data set [3] it was 106%. Besides, the half-life in data set [2] and in data set [4] was greater than 1 h in each case. The EC50 at Cannabinoid receptor 1 [5] was greater than 10 µM; on Cannabinoid receptor 1 [6] it was greater than 10 µM; at Cannabinoid receptor 2 [8], 0.0012 µM; on Cannabinoid receptor 2 [9] it was 0.0016 µM.
Take `O=C(NC1(CO)CCCC1)c1nn(-c2c[n+]([O-])ccn2)c2c1C[C@@H]1C[C@H]21`: the maximum response (Emax) at Cannabinoid receptor 2 [1] is 112%; in data set [3], 106%. Moreover, the half-life in [2] and in [4] was greater than 1 h throughout. In addition, the EC50 is greater than 10 µM at Cannabinoid receptor 1 [5], greater than 10 µM on Cannabinoid receptor 1 [6], 0.0056 µM on Cannabinoid receptor 2 [8] and 0.0068 µM at Cannabinoid receptor 2 [9].
With `O=C(N[C@H](CO)c1ccccc1)c1nn(-c2c[n+]([O-])ccn2)c2c1C[C@@H]1C[C@H]21`, the maximal response (Emax) at Cannabinoid receptor 2 [1] amounted to 96%; in data set [3] it was 72%. Besides, the half-life in data set [2] and in [4] was greater than 1 h in each case. In addition, the 50% effective concentration (EC50) was greater than 10 µM on Cannabinoid receptor 1 [5], greater than 10 µM at Cannabinoid receptor 1 [6] and 0.06 µM on Cannabinoid receptor 2 [9].
As for `CC1(NC(=O)c2nn(-c3c[n+]([O-])ccn3)c3c2C[C@@H]2C[C@H]32)CC1`, the Emax is 102% on Cannabinoid receptor 2 [1] and 81% in [3]. For the same compound, the EC50 was greater than 10 µM at Cannabinoid receptor 1 [5], greater than 10 µM on Cannabinoid receptor 1 [6], 0.091 µM at Cannabinoid receptor 2 [8] and 0.29 µM at Cannabinoid receptor 2 [9].
With `O=C(N[C@@H](CO)C(F)(F)F)c1nn(-c2c[n+]([O-])ccn2)c2c1C[C@@H]1C[C@H]21`, the Emax came out at 119% at Cannabinoid receptor 2 [1] and 107% in data set [3]. Further, the half-life in data set [2] and in data set [4] was greater than 1 h throughout. The EC50 was greater than 10 µM at Cannabinoid receptor 1 [5], greater than 10 µM at Cannabinoid receptor 1 [6], 0.0172 µM at Cannabinoid receptor 2 [8] and 0.035 µM at Cannabinoid receptor 2 [9].
Consider `O=C(N[C@H](CO)C(F)(F)F)c1nn(-c2c[n+]([O-])ccn2)c2c1C[C@@H]1C[C@H]21`, for which the Emax at Cannabinoid receptor 2 [1] stood at 98%; in data set [3] it was 85%. Also, the half-life in data set [2] and in data set [4] was greater than 1 h throughout. Also, the EC50 is greater than 10 µM at Cannabinoid receptor 1 [5], greater than 10 µM at Cannabinoid receptor 1 [6], 0.28 µM on Cannabinoid receptor 2 [8] and 0.53 µM at Cannabinoid receptor 2 [9].
Regarding `CC(C)(NC(=O)c1nn(-c2c[n+]([O-])ccn2)c2c1C[C@@H]1C[C@H]21)C(F)(F)F`, the results for the maximal response (Emax) (on Cannabinoid receptor 2 [1]; in [3]) were 108% and 98%, respectively. The half-life in [2] and in [4] was greater than 1 h each time. The Kp at 2 h in [12] worked out at 0.83. Also, the Activity result with Rattus norvegicus [15] and with Rattus norvegicus [16] was “Non-Toxic” each time. The EC50 is greater than 10 µM on Cannabinoid receptor 1 [5], greater than 10 µM at Cannabinoid receptor 1 [6], 0.0023 µM on Cannabinoid receptor 2 [8] and 0.0063 µM on Cannabinoid receptor 2 [9].
Take `O=C(NC1(C(F)(F)F)CC1)c1nn(-c2c[n+]([O-])ccn2)c2c1C[C@@H]1C[C@H]21`: the half-life in [2] and in [4] was greater than 1 h each time. Further, the Emax in [3] came out at 103%. Moreover, the EC50 at Cannabinoid receptor 1 [5] was greater than 10 µM; on Cannabinoid receptor 1 [6], greater than 10 µM; at Cannabinoid receptor 2 [9], 0.0145 µM.
With `CC(C)[C@@H](CF)NC(=O)c1nn(-c2c[n+]([O-])ccn2)c2c1C[C@@H]1C[C@H]21`, the Emax is 98% at Cannabinoid receptor 2 [1], 87% in data set [3], 96% at Cannabinoid receptor 1 [10] and 74% in data set [11]. Moreover, the half-life in data set [2] and in data set [4] was greater than 1 h each time. Also, the EC50 at Cannabinoid receptor 1 [5] was found to be 6.1 µM; at Cannabinoid receptor 1 [6], 2.7 µM; at Cannabinoid receptor 2 [8], 0.0038 µM; at Cannabinoid receptor 2 [9] it was 0.0064 µM.
